KCNK9 inh: inhibitors of human KCNK9 two-pore domain potassium channel | Q9NPC2 | HEK293 KCNK9, FluxOR thallium flux fluorescence; active compounds read low | B-score at 10 µM | 310,000 compounds, 1.2% hits | AID 488922;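 active = ratio B-score over 3 SD below the library mean, with starting fluorescence within 5 SD of its mean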;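 also: negative B-score means less thallium flux so channel inhibition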
KCNQ1 block: blocks the human KCNQ1 potassium channel. P51787. CHO-K1 KCNQ1, FluxOR thallium flux fluorescence; active compounds read high. B-score at 10 µM. 310,000 compounds, 1.3% hits. AID 2642;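 active = compounds whose thallium flux B-score, printed positive for inhibition, exceeds three library SD while starting fluorescence stays within three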;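 also: channel opened by potassium depolarization with thallium stimulus after 20 min compound exposure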
Kir21 block: inhibitors of mouse Kir2.1 inward-rectifier potassium channel; HEK293-Kir2.1, FluxOR thallium flux fluorescence; active compounds read low; B-score at 10 µM; 310,000 compounds, 0.85% hits; AID 1672;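 active = fluorescence ratio B-score at or below minus 3 SD of library scores, with starting-brightness B-score within 2 SD, cut at about -4.2 in these data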;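 also: channel flux triggered by added potassium and thallium sulfate stimulus; B-score of peak minus minimum fluorescence over baseline after thallium stimulus; more negative B-score means stronger Kir2.1 block with less thallium influx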
Target sequence (P35561 whole entry, looked up): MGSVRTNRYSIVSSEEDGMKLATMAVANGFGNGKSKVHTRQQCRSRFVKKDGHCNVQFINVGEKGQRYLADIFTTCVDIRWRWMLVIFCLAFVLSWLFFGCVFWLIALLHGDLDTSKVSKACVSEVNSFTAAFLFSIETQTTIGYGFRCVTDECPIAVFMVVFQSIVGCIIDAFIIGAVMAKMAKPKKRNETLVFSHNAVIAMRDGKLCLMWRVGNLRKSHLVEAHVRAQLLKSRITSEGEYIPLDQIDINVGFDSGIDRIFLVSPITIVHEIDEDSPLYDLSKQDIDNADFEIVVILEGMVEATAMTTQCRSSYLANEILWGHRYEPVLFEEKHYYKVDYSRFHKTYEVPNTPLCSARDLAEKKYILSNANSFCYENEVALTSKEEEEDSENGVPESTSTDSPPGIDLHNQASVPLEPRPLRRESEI
KCNK3 block: human KCNK3 channel inhibition, primary screen; CHO-KCNK3 thallium flux, FluxOR fluorescence; active compounds read low; AID 602410; B-score at 10 µM; 340,000 compounds, 0.84% hits;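 active = B-score under library mean minus 4 SD, starting fluorescence ratio at most library mean plus 5 SD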;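 also: more negative B-score means stronger inhibition of thallium flux through KCNK3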
hERG protect: shields human hERG channel from block by proarrhythmic agents | Q12809 | CHO-hERG, FluxOR thallium flux, dofetilide IC70 present | activation (rescue from dofetilide block), less the hit threshold, % at 10 µM | 310,000 compounds, 0.51% hits | AID 1511;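 active = activation above the mean of controls blocked by dofetilide plus 5 SD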;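 also: thallium influx through hERG after potassium depolarization seen as dye fluorescence rise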
KCNQ1 pot: human KCNQ1 channel potentiation or activation | P51787 | CHO-K1 KCNQ1, thallium flux FluxOR fluorescence; active compounds read high | B-score at 10 µM | 310,000 compounds, 0.35% hits | AID 2648;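 active = fluorescence ratio B-score, a plate-corrected score, at least three library SD, with initial intensity B-score within 5 SD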
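Assay system: stable KCNQ1 CHO-K1 line; medium: assay buffer, equal DMSO in all wells; timing: 90 min dye loading and 20 min compound exposure, both at room temperature; technique: kinetic FluxOR thallium fluorescence, 10-s 1-Hz baseline, 110-s post-stimulus read; read-out basis: B score of baseline-normalized fluorescence ratio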
Large screens that a line does not name were inactive. Hits are enriched below; roughly 3.7% of the tested compounds scored in any of these assays.

CCn1c(O)c(N=NC(=O)CNC(=O)c2ccccc2F)c2ccccc21	none
Cc1ccc(-n2c(C)cc(C3N=C(N)Nc4nc5ccccc5n43)c2C)c(C)c1 (stereo unspecified)	KCNK9 inh -7.5
O=C(O)CC(NC(=O)C1CCCCC1)c1cc([N+](=O)[O-])ccc1Cl (stereo unspecified)	KCNQ1 block 12
CC(NC(=O)COC(=O)CN1C(=O)C2CCCCC2C1=O)c1ccccc1 (stereo unspecified)	none (no result: KCNK9 inh, KCNQ1 block, Kir21 block, hERG protect, KCNQ1 pot)
CCC(=O)N1c2ccc(S(=O)(=O)N3CCN(c4ccccc4Cl)CC3)cc2CC1C (stereo unspecified)	none
Cc1cnc(C(=O)OCC(=O)Nc2ccccc2-c2ccccc2)cn1	none (no result: KCNK9 inh, KCNQ1 block, Kir21 block, hERG protect, KCNQ1 pot)
O=C(CCn1c(=S)oc2ccccc21)Nc1ccc(F)cc1	none
O=C1C(Cl)=C(NCCN2CCCCC2)C(=O)c2ccccc21	KCNQ1 block 6
O=C(c1ccccc1)c1ccc(OCC(O)CNC2CCCc3ccccc32)cc1 (stereo unspecified)	Kir21 block -6.22
CCN(CC)CC#CCC(C)(c1ccccc1)c1ccccc1	Kir21 block -8.9
CCN(CC)CC#CCC(O)(c1ccccc1)c1ccccc1	none
CCCCCCc1cc2cc(-c3nnc(-c4ccccc4OC)o3)c(=O)oc2cc1O	KCNQ1 block 8
CCOC(=O)c1c(CSc2ccsc2)n(C)c2cc(Br)c(O)c(CN(C)C)c12	Kir21 block -7.09
CN(c1ccccc1)P(=O)(N(C)c1ccccc1)N(C)c1ccccc1	Kir21 block -5.47
CC(CC1C(C#N)=C(N)SC(N)=C1C#N)c1ccccc1 (stereo unspecified)	KCNQ1 block 7
Cc1cc(C)c(OCC(=O)Nc2ccccc2N2CCCCC2)c(C)c1	none
Cc1cc(/C=C2\SC(=S)N(C)C2=O)c(C)n1-c1cccc(O)c1	KCNK9 inh -6.84
COc1ccccc1NS(=O)(=O)c1ccc2oc(N)nc2c1	Kir21 block -4.3
C/C(=N\NC(N)=S)C1=CCC2C3CC[C@H]4CC(O)CC[C@]4(C)C3CC[C@]12C (stereo partly specified)	none
COc1ccc(OCC(=O)NC(=S)Nc2ccc(N3CCOCC3)c(Cl)c2)cc1	KCNQ1 pot 13
CSc1nnc(C2CCN(CC(=O)Nc3ccccc3N3CCOCC3)CC2)n1C(C)C	none
O=S(=O)(Nc1ccccc1N1CCCCC1)c1ccc(Cl)s1	KCNK9 inh -7.4
Cn1c(=O)c2ncn(C)c2n(C)c1=O	none (no result: KCNK9 inh, KCNQ1 block, Kir21 block, hERG protect, KCNQ1 pot)
COc1ccc(/C=N/NC(=O)c2nc(-c3ccccc3)cc(-c3ccccc3)n2)cc1	KCNK9 inh -7.13, KCNQ1 block 10
CCOC(=O)CC(NC(=O)c1cccs1)c1ccc(OCC)cc1 (stereo unspecified)	hERG protect 8.6
COc1ccccc1CNC(=O)CN(C)Cc1ccc(SC)cc1	Kir21 block -5.41
CCCN(CCC)C(=S)NC(=O)c1ccc(-c2ccccc2)cc1	hERG protect 19, KCNQ1 pot 9
Cc1ccc(S(=O)(=O)N(CC(=O)O)Cc2ccco2)cc1	none
Cc1ccc(C(C)NC(=O)c2ccncc2)cc1C (stereo unspecified)	none
Cc1sc2ncnc(N3CCC(C(=O)NNC(=O)c4ccc(Cl)cc4)CC3)c2c1C	none
CC(C)c1ccccc1NC(=O)CNC(C)c1ccc(F)cc1 (stereo unspecified)	Kir21 block -5.5
Nc1nonc1-c1nc2ccccc2n1CC(=O)Nc1ccccc1	none
CN1CCN(CCCN2c3ccccc3Sc3ccc(C(F)(F)F)cc32)CC1	KCNQ1 block 6, Kir21 block -4.43
Cc1ccc(/C=C2/SC(=S)N(CCCC(=O)Nc3cc([N+](=O)[O-])ccc3O)C2=O)cc1	KCNQ1 block 7
CC(C)(C)c1cc(CP(=O)(c2ccccc2)c2ccccc2)cc(C(C)(C)C)c1O	KCNQ1 block 6
Cc1ccc(CN(C)C(=O)c2cccc(S(=O)(=O)N3CCc4ccccc4C3)c2)o1	none (no result: KCNK9 inh, KCNQ1 block, Kir21 block, hERG protect, KCNQ1 pot)
COc1ccc(C(=O)C2CCCN(C(=O)c3n[nH]c4c3CCCC4)C2)cc1OC (stereo unspecified)	none
Cc1[nH]c2ccc(C(=O)OCC(=O)Nc3cccc(S(N)(=O)=O)c3)cc2c1C	none (no result: KCNK9 inh, KCNQ1 block, Kir21 block, hERG protect, KCNQ1 pot)
O=C(COC(=O)c1ccc(F)cc1Cl)NC(=O)NC1CCCC1	none (no result: KCNK9 inh, KCNQ1 block, Kir21 block, hERG protect, KCNQ1 pot)
COc1ccc(CN2CCC(CO)(CCOc3ccccc3)CC2)cc1C	none
O=C(NCc1cccnc1)C(=O)Nc1nc(C23CC4CC(CC(C4)C2)C3)cs1	none
CCn1cc(S(=O)(=O)c2ccc(Cl)cc2)c(=O)c2cc(OC)ccc21	none
COc1ccc(CN(C)S(=O)(=O)c2nnc(NC(=O)c3ccccc3)s2)cc1OC	none
COc1ccc(C2C(C(=O)c3ccco3)=C(O)C(=O)N2c2nnc(C)s2)cc1 (stereo unspecified)	none
Cc1ccc(CN2CCC(c3nc4ccc(Cl)cc4[nH]3)CC2)cc1	Kir21 block -9.98
O=C1Nc2cc(C(=O)NCCCN3CCCC3)ccc2S/C1=C\c1ccccc1	Kir21 block -4.91
Cc1c(NC(=O)c2cc(-c3cccc(Cl)c3)on2)c(=O)n(-c2ccccc2)n1C	none
O=C(CCc1ccccc1)NC(=S)Nc1ccccc1Br	hERG protect 5.0
Cc1cccc(N2CCN(C(=O)c3cc(COc4ccc(F)c(F)c4)on3)CC2)n1	none
CCCCCn1c(NC(=O)c2ccco2)c(S(=O)(=O)c2ccc(C)cc2)c2nc3ccccc3nc21	KCNQ1 block 10
CCc1ccc(N=C2NC(=O)/C(=C/c3ccc(OCC(=O)O)cc3)S2)cc1	none
CC(NC(=O)c1ccncc1)C(C)(C)C (stereo unspecified)	KCNQ1 pot 41
CC(C)(CNC(=O)c1cc(Cl)c(O)c(Cl)c1)N1CCCCC1	none
C=C(C)C(=O)OCC(O)COc1ccc(C(C)(C)c2ccc(OCC(O)COC(=O)C(=C)C)cc2)cc1 (stereo unspecified)	KCNQ1 block 9, KCNK3 block -12
CCOc1cc(C)c(-c2onc(C(F)(F)F)c2-c2csc(C)n2)c(O)c1	KCNQ1 block 8
O=C(O)COc1ccccc1/C=N/NC(=O)c1cccc(S(=O)(=O)N2CCOCC2)c1	hERG protect 5.4
CCCCCCOC(=O)CC1CC(C(C)=O)C1(C)C (stereo unspecified)	none (no result: KCNK9 inh, KCNQ1 block, Kir21 block, hERG protect, KCNQ1 pot)
CCCCOc1ccc(C(=O)NCC2(c3ccc(OC)cc3)CCOCC2)cc1	none
COc1ccc(-c2cn3nc(SCC(=O)NC4CCCCC4)ccc3n2)cc1	hERG protect 5.3
O=C(Nc1nc(-c2cc3ccccc3oc2=O)cs1)c1ccco1	none
Cc1cc(=O)oc2cc(OCC(=O)Nc3ccccc3C(=O)O)ccc12	none
Cc1ccc(C)c(S(=O)(=O)NCc2ccc3c(c2)OCO3)c1	none
CC1(CC(=O)N/N=C/c2cc3c(cc2Br)OCO3)OCCO1	none
COc1ccccc1NC(=O)COc1ccc2c(c1)OCO2	none
Cc1noc(C)c1CSc1nc2ccccc2n1CCc1ccccc1	Kir21 block -7.2
CN(Cc1ccccc1)C(=O)c1ccc(NC(=O)Cc2ccc(NC(=O)C3CCN(C(=O)CCc4ccccc4)CC3)cc2)cc1	none (no result: KCNK9 inh, KCNQ1 block, Kir21 block, hERG protect, KCNQ1 pot)
COc1ccc2cc(CCNC(=O)c3ccc(S(=O)(=O)N4CCCC4)cc3)c(=O)[nH]c2c1	none

Bioassay records (PubChem)
